Calls of active or inactive are those of the source. The calls are words filed in the database; no cut-off is given here.
Assays:
[1] = target: Metabotropic glutamate receptor 7 (Rattus norvegicus) (UniProt P35400); assay: Antagonist activity against LSP4-202-induced rat mGlu7 activation transfected in HEK293 cells co-transfected with chimeric Gqi9 assessed as decrease in LSP4-202 potency by measuring LSP4-202 pEC50 incubated for 24 hrs by IP-one HTRF assay; format: functional, cell-based
Outline: (§1)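 IP-One HTRF IP1 read-out in HEK293 transiently expressing rat mGlu7 plus chimeric Gqα9, 24 h after electroporation. LSP4-2022 concentration-response was tested with derivatives at 30 or 100 µM. Gives pEC50, pEC50/pEC50 control ratio, and max as % of LSP4-2022 maximal effect over basal. Triplicates, n independent experiments; paired t-test.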

[2] = target: Metabotropic glutamate receptor 7 (Rattus norvegicus) (UniProt P35400); assay: Antagonist activity against LSP4-202-induced rat mGlu7 activation transfected in HEK293 cells co-transfected with chimeric Gqi9 assessed as decrease in LSP4-202 potency by measuring LSP4-202 maximum efficacy at 30 to 100 uM incubated for 24 hrs by IP-one HTRF assay relative to control; format: functional, cell-based; settings: filed as antagonist, dose 30-100 µM; outline: as §1
Rattus norvegicus [3] = species on record: Rattus norvegicus; assay: Ratio of pEC50 for antagonist activity against LSP4-202-induced rat mGlu7 activation transfected in HEK293 cells co-transfected with chimeric Gqi9 assessed as decrease in LSP4-202 potency to pEC50 for LSP4-202-induced rat mGlu7 activation transfected in HEK293 cells co-transfected with chimeric Gqi9; format: cell-based; outline: as §1
[4] = target: Metabotropic glutamate receptor 7 (Rattus norvegicus, UniProt P35400); assay: Antagonist activity against rat mGlu7 activation transfected in HEK293 cells co-transfected with chimeric Gqi9 incubated for 24 hrs in presence of LSP4-2022 by IP-one HTRF assay; format: functional, cell-based
Sequence of Metabotropic glutamate receptor 7 (P35400 whole entry): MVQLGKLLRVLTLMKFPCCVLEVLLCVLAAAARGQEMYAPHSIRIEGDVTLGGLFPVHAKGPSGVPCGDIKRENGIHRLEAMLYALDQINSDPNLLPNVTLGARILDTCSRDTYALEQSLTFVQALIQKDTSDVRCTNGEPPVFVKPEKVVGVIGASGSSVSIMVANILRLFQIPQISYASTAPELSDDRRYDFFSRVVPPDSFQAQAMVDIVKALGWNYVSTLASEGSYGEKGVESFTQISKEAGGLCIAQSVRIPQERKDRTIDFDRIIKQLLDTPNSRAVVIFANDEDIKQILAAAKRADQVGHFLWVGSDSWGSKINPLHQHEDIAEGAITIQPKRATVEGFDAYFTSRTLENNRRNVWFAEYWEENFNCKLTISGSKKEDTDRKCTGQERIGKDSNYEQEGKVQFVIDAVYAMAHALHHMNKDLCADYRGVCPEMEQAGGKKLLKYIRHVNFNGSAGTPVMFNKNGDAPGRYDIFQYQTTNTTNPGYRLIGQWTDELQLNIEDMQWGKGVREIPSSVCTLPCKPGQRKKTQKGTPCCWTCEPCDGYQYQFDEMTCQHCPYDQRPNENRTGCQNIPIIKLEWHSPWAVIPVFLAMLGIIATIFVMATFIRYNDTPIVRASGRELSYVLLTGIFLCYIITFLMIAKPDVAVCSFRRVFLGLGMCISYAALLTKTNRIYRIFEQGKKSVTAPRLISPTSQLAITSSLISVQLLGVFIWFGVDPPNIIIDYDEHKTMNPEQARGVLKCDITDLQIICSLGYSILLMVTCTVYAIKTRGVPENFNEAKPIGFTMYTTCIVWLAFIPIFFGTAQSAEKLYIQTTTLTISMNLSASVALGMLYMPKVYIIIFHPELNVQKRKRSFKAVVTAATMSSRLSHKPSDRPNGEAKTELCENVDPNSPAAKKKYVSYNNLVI
Outline: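 Inhibition curves were run with increasing inhibitor concentrations against IP1 production by 30 µM LSP4-2022. Rat mGlu7 was co-expressed with Gqα9 in HEK293 and assayed 24 h post-transfection with IP-One HTRF. IC50/pIC50 are means ± sem of independent experiments in triplicates. pIC50 compared to reference by unpaired t-test.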

[5] = target: Metabotropic glutamate receptor 7 (Rattus norvegicus) (UniProt P35400); assay: Competitive antagonist activity against rat mGlu7 receptor assessed as decrease in LSP4-202 effect at 0.3 to 30 uM by Schild plot analysis; settings: filed as antagonist, dose 0.3-30 µM
Outline: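 Schild analysis used the shift of LSP4-2022 concentration-response curves in IP-One IP1 assays. Cells were HEK293 co-transfected with rat mGlu7 and Gqα9. Data are means ± sem of 3 to 11 experiments run in triplicates.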

Rattus norvegicus [6] = species on record: Rattus norvegicus; assay: Ratio of pEC50 for antagonist activity against LSP4-202 induced wild type rat mGlu7 assessed as decrease in LSP4-202 potency by measuring LSP4-202 pEC50 at 3 uM to pEC50 for LSP4-202-induced wild type rat mGlu7
Rattus norvegicus [7] = species on record: Rattus norvegicus; assay: Ratio of pEC50 for antagonist activity against LSP4-202 induced wild type rat mGlu7 assessed as decrease in LSP4-202 potency by measuring LSP4-202 pEC50 at 10 uM to pEC50 for LSP4-202-induced wild type rat mGlu7
Rattus norvegicus [8] = species on record: Rattus norvegicus; assay: Ratio of pEC50 for antagonist activity against LSP4-202 induced rat mGlu7 S229A mutant assessed as decrease in LSP4-202 potency by measuring LSP4-202 pEC50 at 10 uM to pEC50 for LSP4-202-induced rat mGlu7 S229A mutant
Rattus norvegicus [9] = species on record: Rattus norvegicus; assay: Ratio of pEC50 for antagonist activity against LSP4-202 induced wild type rat mGlu7 assessed as decrease in LSP4-202 potency by measuring LSP4-202 pEC50 at 30 uM to pEC50 for LSP4-202-induced wild type rat mGlu7
[10] = Antagonist activity against LSP4-202-induced rat mGlu7 […] mutant assessed as decrease in LSP4-202 potency by measuring LSP4-202 pEC50 at 100 uM
Rattus norvegicus [11] = species on record: Rattus norvegicus; assay: Ratio of pEC50 for antagonist activity against LSP4-202 induced rat mGlu7 S229A mutant assessed as decrease in LSP4-202 potency by measuring LSP4-202 pEC50 at 30 uM to pEC50 for LSP4-202-induced rat mGlu7 S229A mutant
Rattus norvegicus [12] = species on record: Rattus norvegicus; assay: Ratio of pEC50 for antagonist activity against LSP4-202 induced rat mGlu7 S229A mutant assessed as decrease in LSP4-202 potency by measuring LSP4-202 pEC50 at 100 uM to pEC50 for LSP4-202-induced rat mGlu7 S229A mutant
[13] = Antagonist activity against LSP4-202-induced rat mGlu7 […] mutant assessed as decrease in LSP4-202 potency by measuring LSP4-202 pEC50 at 10 uM
[14] = Antagonist activity against LSP4-202-induced rat mGlu7 […] mutant assessed as decrease in LSP4-202 potency by measuring LSP4-202 pEC50 at 30 uM

Sequence of Metabotropic glutamate receptor 7 (Rattus norvegicus) (P35400 whole entry): as above

SMILES | Emax [2] | Ratio (Rattus norvegicus [3]) | also measured
O=c1c2ccc(O)cc2oc2c1oc1ccc(I)cc12 | – | – | inhibition [1]: inactive
COc1ccc(C(=O)COc2ccc(I)cc2)cc1 | 93.6% | 0.97 | –
O=c1c2ccccc2oc2c1sc1ccccc12 | – | – | inhibition [1]: inactive
O=Cc1ccc(OCC(=O)c2ccc(O)cc2)cc1F | 106% | 1 | –
O=C(COc1c(F)cc(Br)cc1F)c1ccc(O)cc1 | 94.6% | 0.85 | –
O=C(COc1ccc(O)cc1)c1ccc(O)cc1 | 88.1% | 1.06 | –
O=C(COc1ccc(Br)cc1F)c1cc(F)c(O)c(F)c1 | – | < 0.6 | IC50 ([4]; read-out: IC50): 1.25 µM; IC50 ([4]; read-out: pIC50 (converted)): 1.15 µM; Activity [5]: Active
COc1ccc2c(c1)oc1c(=O)c3ccccc3oc12 | – | – | inhibition [1]: inactive
COc1ccc(OCC(=O)c2ccc(O)cc2)cc1 | 97.6% | 0.96 | –
O=C(COc1ccc(F)cc1F)c1ccc(O)cc1 | 100% | 1.04 | –
O=C(COc1ccc(Br)cc1)c1ccc(O)cc1 | 99.2% | 0.81 | –
COc1ccc(C(=O)COc2ccc(I)c(C)c2)cc1 | 95.9% | 0.97 | –
O=c1c2ccc(F)cc2oc2c1oc1ccc(I)cc12 | – | – | inhibition [1]: inactive
O=C(COc1cccc(O)c1)c1ccc(O)cc1 | 96.8% | 1.03 | –
Cc1cc(I)ccc1OCC(=O)c1ccc(O)cc1 | 98.3% | 0.97 | –
Cc1cc(OCC(=O)c2ccc(O)cc2)ccc1I | 97.5% | 0.96 | –
O=C(O)c1ccc(OCC(=O)c2ccc(O)cc2)cc1 | 98.6% | 1.07 | –
COc1ccc2c(=O)c3oc4cc(I)ccc4c3oc2c1 | – | – | inhibition [1]: inactive
O=C(COc1ccc(Br)cc1F)c1ccc(O)cc1 | 87.3% | 0.76 | IC50 ([4]; read-out: IC50): 2.6 µM; IC50 ([4]; read-out: pIC50 (converted)): 2.24 µM
COc1ccc(OCC(=O)c2ccc(O)cc2)cc1OC | 96% | 0.99 | –
O=c1c2ccc(O)cc2oc2c1oc1cc(I)ccc12 | – | – | inhibition [1]: inactive
O=C(COc1ccc(Br)cc1F)c1ccc(O)c(O)c1 | 90.3% | 0.76 | IC50 ([4]; read-out: IC50): 3.44 µM; IC50 ([4]; read-out: pIC50 (converted)): 3.31 µM; Ratio (Rattus norvegicus [6]): 0.91; Ratio (Rattus norvegicus [7]): 0.85; Activity [5]: Active; Ratio (Rattus norvegicus [8]): 0.91; Ratio (Rattus norvegicus [9]): 0.79; EC50 [10]: 27 µM; pEC50 [10]: 4.6; Ratio (Rattus norvegicus [11]): 0.93; Ratio (Rattus norvegicus [12]): 0.95; EC50 [13]: 38.2 µM; pEC50 [13]: 4.42; EC50 [14]: 35.7 µM; pEC50 [14]: 4.53

SMILES | Emax [2] | Ratio (Rattus norvegicus [3]) | also measured
O=C(COc1ccc(C(F)(F)F)cc1)c1ccc(O)cc1 | 101% | 0.91 | –
O=C(COc1ccc(Cl)cc1Cl)c1ccc(O)cc1 | 92.3% | 0.94 | –
N#Cc1ccc(OCC(=O)c2ccc(O)cc2)cc1 | 92.6% | 0.89 | –
COc1ccc(C(=O)COc2ccc(I)cc2)cc1OC | 80.4% | 1.05 | –
O=C(COc1ccc([N+](=O)[O-])cc1)c1ccc(O)cc1 | 98.5% | 0.87 | –
O=C(COc1ccc(Br)cc1Br)c1ccc(O)cc1 | 96.1% | 0.97 | –
O=c1c2ccccc2oc2c1oc1ccc(Br)cc12 | – | – | inhibition [1]: inactive
O=C(COc1ccc(Cl)cc1)c1ccc(O)cc1 | 98.5% | 0.83 | –
O=C(COc1ccc([N+](=O)[O-])c([N+](=O)[O-])c1)c1ccc(O)cc1 | 101% | 1 | –
N#Cc1c(F)cc(OCC(=O)c2ccc(O)cc2)cc1F | 94.2% | 1.03 | –
O=c1c2ccccc2oc2c1oc1cc(O)ccc12 | – | – | inhibition [1]: inactive
COc1ccc2c(=O)c3oc4ccc(I)cc4c3oc2c1 | – | – | inhibition [1]: inactive
O=C(COc1c(Cl)cc(Br)cc1Cl)c1ccc(O)cc1 | 101% | 1.01 | –
Cc1ccc(OCC(=O)c2ccc(O)cc2)cc1 | 95.4% | 0.96 | –
COc1ccc(C(=O)COc2ccc(C#N)cc2)cc1 | 89.4% | 0.95 | –
COc1ccc(C(=O)COc2ccc([N+](=O)[O-])cc2)cc1 | 85.2% | 0.95 | –
O=C(COc1ccc(I)cc1)c1ccc(O)cc1 | 98.3% | 0.83 | –
O=C(COc1ccc(Br)cc1Cl)c1ccc(O)cc1 | 93.3% | 0.95 | –
O=C(COc1cccc(I)c1)c1ccc(O)cc1 | 102% | 1.02 | –
NS(=O)(=O)c1ccc(OCC(=O)c2ccc(O)cc2)cc1 | 89.2% | 1.06 | –
COc1ccc(C(=O)COc2ccc(C(F)(F)F)cc2)cc1 | 96.6% | 0.97 | –
O=c1c2ccccc2oc2c1oc1ccc(Cl)cc12 | – | – | inhibition [1]: inactive

Reference: ChEMBL document CHEMBL5523707, “Novel Inhibitory Site Revealed by XAP044 Mode of Action on the Metabotropic Glutamate 7 Receptor Venus Flytrap Domain” (J Med Chem, 2024)
